# Results reported in PubChem BioAssay AID651740 (Broad Institute, 2012).
# Screen size: about 5,600 compounds; about 1,200 (21%) were called active. Another 3% or so got no clear call; they are omitted. A selection follows. Unmarked numbers belong to inactive results.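 Rule for the calls: active = mean inhibition above about 95%, with at least 55% of replicates also reaching it (limit read from the data); inconclusive = meets just one of the two conditions; inactive = meets neither condition.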
# Assay: Trypanosoma cruzi growth blockers in host fibroblasts – NIH3T3 host cells, beta-gal parasites, cherry-pick, set 2, confirmation (AID 651740);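 note: plate controls were neutral control median for no effect and positive control median for full effect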
# Settings: T. cruzi beta-gal in NIH3T3, GalScreen luminescence, 90 h; at 2.09 µM; active compounds read high
# Outline: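 Technique: GalScreen lysis and luminescent beta-gal signal | Test system: T. cruzi Tulahuen C4 (beta-gal) in NIH/3T3 cells | Amount: 5,000 fibroblasts/well | Reagent: 5000 parasites/well | Times: ≥90 h infection with compound, 60 min read delay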
row,SMILES,inhibition
1,C[C@@H]1CCCCO[C@@H](CN(C)CC2CC2)[C@H](C)CN([C@H](C)CO)C(=O)c2cc(NC(=O)C3CCCCC3)ccc2O1,89.3%
2,C[C@@H]1CCCCO[C@H](CN(C)C(=O)Nc2ccc(C(F)(F)F)cc2)[C@H](C)CN([C@H](C)CO)C(=O)c2cc(NC(=O)Nc3ccc(C(F)(F)F)cc3)ccc2O1,115% (active)
3,CCC(=O)N1CC[C@@H]2[C@@H](CO)N(C)c3ccc(-c4ccc(F)cc4)cc3[C@@H]21,79.1%
4,O=C(c1cccnc1)N1CCCCN2[C@@H](CO)[C@H](c3ccc(C#Cc4ccccc4)cc3)[C@@H]2C1,41.7%
5,O=C(Nc1cccc(F)c1)N1CCCCN2[C@H](CO)[C@H](c3ccc(C#CC4CC4)cc3)[C@@H]2C1,89.3%
6,CCCN(C)C[C@H]1Oc2cc(C#CC3CCCC3)ccc2S(=O)(=O)N([C@H](C)CO)C[C@@H]1C,68.9%
7,Cc1cccc(-c2ccc([C@@H]3[C@H](CO)N4CCCCN(C(=O)c5ccc6c(c5)OCO6)C[C@@H]34)cc2)c1,66.9%
8,O=C(c1ccccn1)N1CC[C@@H]2[C@H]1c1cc(-c3ccccc3)ccc1N[C@@H]2CO,110% (active)
9,OC[C@@H]1[C@H](c2ccc(C#CC3CC3)cc2)[C@@H]2CN(CCC(F)(F)F)CCCCN12,78.6%
10,C[C@H](CO)N1C[C@H](C)[C@H](CN(C)S(=O)(=O)c2ccccc2)Oc2ncc(-c3cccc(C(F)(F)F)c3)cc2C1=O,47.5%
11,COc1ccc(CN(C)C[C@H]2Oc3ccc(NS(=O)(=O)c4ccc(Cl)cc4)cc3CC(=O)N([C@@H](C)CO)C[C@H]2C)cc1,33.6%
12,O=C(CN1CCOCC1)N1CCCCN2[C@@H](CO)[C@H](c3ccc(/C=C/c4ccccc4)cc3)[C@@H]2C1,25.9%
13,C[C@@H]1CN([C@H](C)CO)S(=O)(=O)c2ccc(C#CCC3CCCC3)cc2O[C@H]1CN(C)C(=O)CC1CC1,106% (active)
14,Cc1ccccc1-c1ccc([C@@H]2[C@H](CO)N3CCCCN(S(=O)(=O)c4ccc(F)cc4)C[C@@H]23)cc1,62.4%
15,C[C@H]1CN([C@@H](C)CO)S(=O)(=O)c2ccc(C3=CCCC3)cc2O[C@@H]1CN(C)Cc1ccccc1,68%
16,CN(C)C(=O)c1ccc(-c2ccc3c(c2)[C@H]2[C@H](CCN2C(=O)c2ccc4c(c2)OCO4)[C@H](CO)N3)cc1,72.2%
17,O=C(Nc1ccc(Cl)cc1)N[C@@H]1CC[C@@H](CCNC(=O)c2ccccc2F)O[C@H]1CO,36.4%
18,O=C(c1cccc(F)c1)N1CCCCN2[C@H](CO)[C@H](c3ccc(-c4ccncc4)cc3)[C@H]2C1,82%
19,O=C(Nc1ccc(-c2ccccc2)cc1)[C@H]1[C@H](CO)[C@H]2Cn3c(cccc3=O)[C@H]2N1CC1CC1,33.8%
20,C[C@@H]1CN([C@H](C)CO)S(=O)(=O)c2ccc(C3=CCCC3)cc2O[C@H]1CN(C)Cc1ccccc1F,73.8%
21,O=C(Cc1ccccc1)N1CC[C@H]2[C@H](CO)Nc3ccc(-c4ccccc4F)cc3[C@H]21,64.2%
22,CC(C)C#Cc1ccc([C@H]2[C@H](CO)N3CCCCN(C(=O)NC(C)C)C[C@@H]23)cc1,-8.04%
23,C[C@@H]1CCCCO[C@@H](CN(C)Cc2ccc(C(F)(F)F)cc2)[C@@H](C)CN([C@H](C)CO)C(=O)c2cc(NC(=O)Nc3ccccc3)ccc2O1,64.3%
24,C[C@H](CO)N1C[C@H](C)[C@H](CN(C)S(=O)(=O)c2cccc(F)c2)Oc2ncc(/C=C/c3ccccc3)cc2C1=O,46.4%

row,SMILES,inhibition
1,COc1ccccc1C#Cc1ccc([C@@H]2[C@H](CO)N3CCCCN(C(=O)C4CCCC4)C[C@@H]23)cc1,98.1% (active)
2,C[C@H](O)C#Cc1ccc([C@@H]2[C@H]3CN(S(=O)(=O)c4ccccc4)CCCCN3[C@H]2CO)cc1,-19.2%
3,O=C(C1CC1)N1CCCCN2[C@H](CO)[C@H](c3ccc(-c4cccc(F)c4)cc3)[C@H]2C1,67%
4,Cc1ccc(S(=O)(=O)Nc2ccc3c(c2)C(=O)N([C@H](C)CO)C[C@H](C)[C@H](CN(C)Cc2ccc(Cl)c(Cl)c2)O3)cc1,74%
5,C[C@H](CO)N1C[C@H](C)[C@H](CN(C)C(=O)Nc2ccc(C(F)(F)F)cc2)OCCCC[C@H](C)Oc2ccc(NC(=O)C3CCCCC3)cc2C1=O,109% (active)
6,COc1ccc(S(=O)(=O)Nc2ccc3c(c2)C(=O)N([C@@H](C)CO)C[C@H](C)[C@@H](CN(C)Cc2ccc(C(F)(F)F)cc2)O3)cc1,58.4%
7,O=C(C[C@@H]1C[C@H]2c3cc(NC(=O)C4CCC4)ccc3O[C@H]2[C@@H](CO)O1)NCc1ccc2c(c1)OCO2,-16.2%
8,C[C@H](CO)N1C[C@H](C)[C@@H](CN(C)S(=O)(=O)c2ccccc2F)Oc2ncc(C#Cc3ccccc3F)cc2C1=O,93.7%
9,CNC[C@H]1OCCCC[C@@H](C)Oc2ccc(NS(C)(=O)=O)cc2C(=O)N([C@H](C)CO)C[C@H]1C,-9.33%
10,CCC(=O)N1CCCCN2[C@H](C1)[C@@H](c1ccc(-c3ccc(F)cc3)cc1)[C@@H]2CO,-6.94%
11,C[C@@H]1CN([C@@H](C)CO)C(=O)c2cc(NC(=O)C3CCCCC3)ccc2O[C@@H](C)CCCCO[C@H]1CN(C)Cc1ccncc1,78%
12,CS(=O)(=O)N1[C@@H](C#N)[C@H](c2ccc(C#CC3CCCCC3)cc2)[C@@H]1CO,35.7%
13,O=C(c1ccc(F)cc1)N1CCCCN2[C@H](C1)[C@@H](c1ccc(C#CC3(O)CCCC3)cc1)[C@@H]2CO,2.53%
14,C[C@H](CO)N1C[C@H](C)[C@H](CN(C)C(=O)C2CCCCC2)Oc2ncc(C#Cc3cccc(F)c3)cc2C1=O,44.3%
15,C[C@@H]1CN([C@@H](C)CO)S(=O)(=O)c2ccc(C#CCN(C)C)cc2O[C@H]1CN(C)C(=O)C1CC1,98.9% (active)
16,CCC(=O)N1CC[C@@H]2[C@@H](CO)N(C)c3ccc(-c4cccc(OC)c4)cc3[C@@H]21,91.1%
17,C[C@H](CO)N1C[C@H](C)[C@@H](CN(C)Cc2ccncc2)Oc2cc(Br)ccc2S1(=O)=O,92.7%
18,C[C@H]1CN([C@@H](C)CO)S(=O)(=O)c2ccc(C#CCN(C)C)cc2O[C@@H]1CN(C)Cc1ccc(F)cc1,93.3%
19,C[C@@H]1CN([C@H](C)CO)C(=O)c2cc(/C=C/c3ccccc3)cnc2O[C@@H]1CN(C)Cc1ccncc1,2.78%
20,C[C@@H]1CN([C@@H](C)CO)C(=O)c2cc(C#Cc3ccccc3)cnc2O[C@H]1CN(C)C(=O)c1ccccn1,62.8%
21,COc1cccc(C#Cc2ccc([C@@H]3[C@H](C#N)N[C@H]3CO)cc2)c1,97.1% (active)
22,COc1cccc(S(=O)(=O)N2CCCCN3[C@H](C2)[C@H](c2ccc(C#CC(C)C)cc2)[C@@H]3CO)c1,103% (active)
23,C[C@@H]1CN([C@H](C)CO)C(=O)c2cc(NC(=O)Nc3ccc(F)cc3)ccc2O[C@@H](C)CCCCO[C@@H]1CN(C)CC1CCCCC1,104% (active)
24,CC(C)CC#Cc1ccc2c(c1)O[C@H](CN(C)S(=O)(=O)c1cccc(F)c1)[C@@H](C)CN([C@@H](C)CO)S2(=O)=O,110% (active)

row,SMILES,inhibition
1,C[C@H](CO)N1C[C@H](C)[C@H](CN(C)Cc2ccc(-c3ccccc3)cc2)Oc2ccc(NC(=O)Nc3ccc(F)cc3)cc2CC1=O,83.3%
2,CC(=O)N1[C@H](CNC(=O)C2CC2)[C@@H](c2ccc(-c3cccc(F)c3)cc2)[C@@H]1CO,-2.15%
3,O=C(NCc1ccccn1)[C@@H]1[C@@H](CO)[C@@H]2Cn3c(ccc(/C=C/c4ccccc4)c3=O)[C@H]1N2CC1CC1,22.2%
4,O=S(=O)(c1ccccc1)N1CC[C@@H]2[C@H]1c1cc(C#Cc3cccc(F)c3)ccc1N[C@@H]2CO,92.6%
5,CC(C)CC#Cc1ccc2c(c1)O[C@H](CN(C)C(=O)C1CC1)[C@@H](C)CN([C@@H](C)CO)S2(=O)=O,58.8%
6,C[C@H]1CCCCO[C@H](CN(C)S(=O)(=O)c2ccc(Cl)cc2)[C@@H](C)CN([C@@H](C)CO)C(=O)c2cc(NC(=O)Nc3ccc4c(c3)OCO4)ccc2O1,105% (active)
7,COCCNC[C@@H]1[C@H](c2ccccc2)[C@H](CO)N1c1nc(C)c(C)s1,5.12%
8,N#Cc1ccc(-c2ccc3c(c2)[C@@H]2[C@@H](CCN2C(=O)Cc2ccncc2)[C@@H](CO)N3)cc1,54.9%
9,C[C@H]1CN([C@@H](C)CO)C(=O)c2cccc(NS(=O)(=O)c3cn(C)cn3)c2O[C@@H]1CN(C)CC1CCCCC1,29.6%
10,CC(C)CC#Cc1ccc2c(c1)O[C@H](CN(C)Cc1ccncc1)[C@H](C)CN([C@H](C)CO)S2(=O)=O,89.4%
11,C[C@H](CO)N1C[C@H](C)[C@@H](CN(C)C(=O)Nc2cc(F)ccc2F)Oc2cc(C#CC3CC3)ccc2S1(=O)=O,51.9%
12,O=C(C[C@H]1CC[C@@H]2[C@H](COC[C@H](O)CN2Cc2ccc(Oc3ccccc3)cc2)O1)N1CCN(c2ccccc2)CC1,21.7%
13,O=C(Nc1ccc2c(c1)[C@@H]1C[C@H](CC(=O)N3CCOCC3)O[C@@H](CO)[C@@H]1O2)c1ccc2c(c1)OCO2,6.38%
14,Cc1ccc(S(=O)(=O)N(C)C[C@@H]2Oc3ncc(-c4cc5ccccc5o4)cc3C(=O)N([C@H](C)CO)C[C@@H]2C)cc1,43%
15,C[C@H](O)C#Cc1ccc([C@H]2[C@H]3CN(S(=O)(=O)Cc4ccccc4)CCCCN3[C@H]2CO)cc1,11.7%
16,C[C@@H]1CN([C@H](C)CO)C(=O)Cc2cc(NC(=O)Cc3ccccc3)ccc2O[C@H]1CN(C)Cc1ccc(Oc2ccccc2)cc1,20.7%
17,COc1ccc(-c2ccc([C@H]3[C@H]4CN(C(=O)c5ccc6c(c5)OCO6)CCCCN4[C@H]3CO)cc2)cc1,50.5%
18,COCC(=O)N1[C@H](CO)[C@@H](c2ccc(C#Cc3ccccc3F)cc2)[C@@H]1C#N,72.9%
19,CC(C)CC#Cc1ccc2c(c1)O[C@H](CN(C)Cc1cccnc1)[C@H](C)CN([C@@H](C)CO)S2(=O)=O,81.2%
20,CCCC#Cc1ccc([C@@H]2[C@@H](C#N)N(C(=O)C3CCCC3)[C@@H]2CO)cc1,73.2%
21,C[C@H]1CN([C@@H](C)CO)S(=O)(=O)c2ccc(C#CC3CCCC3)cc2O[C@H]1CN(C)C(=O)Cc1ccncc1,79.4%
22,CN(C)CC#Cc1ccc([C@H]2[C@H]3CN(S(=O)(=O)c4ccccc4F)CCCCN3[C@H]2CO)cc1,8.03%
23,C[C@H]1CCCCO[C@@H](CN(C)C(=O)NC2CCCCC2)[C@@H](C)CN([C@@H](C)CO)C(=O)c2cc(NS(=O)(=O)c3ccc(Cl)cc3)ccc2O1,68%
24,CC(C)NC(=O)Nc1ccc2c(c1)C(=O)N([C@@H](C)CO)C[C@H](C)[C@H](CN(C)S(=O)(=O)c1ccc(Cl)cc1)OCCCC[C@H](C)O2,99.7% (active)
